# From ChEMBL document CHEMBL1124668, “Solid-phase synthesis of 16 potent (selective and nonselective) in vivo antagonists of oxytocin” (J Med Chem, 1989)
# Starred links: 1 amine or outer side, 2 acyl side, 3 side chain; linkers in the order of their positions; H or OH if unused. Positions of bridges follow the written chain, without caps; N, C: chain ends. Non-standard residues stand in square brackets, D forms with d. Residues, ends and D or L forms follow the SMILES beside them. X1 = O=C(CC1(S[*:2])CCCCC1)[*:1]; Orn = NCCC[C@H](N)C(=O)O
# Columns and labels:
# Rattus norvegicus [1] = test: (§1) Antivasopressor activity in vivo in phenoxybenzamine pre-treated rats.; type: functional, organism-based; settings: read-out: pA2 (converted)
# Outline: (§2)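 Rats pretreated with phenoxybenzamine, under urethane anesthesia; antagonist given iv; agonist USP Posterior Pituitary Reference Standard; read-out is pressor response. Effective dose (nmol/kg) is the dose that cuts the response to 2X units of agonist to that of 1X unit, interpolated semilogarithmically from bracketing doses. pA2 assumes a 67 mL/kg distribution volume. SEM is given where there are ≥4 independent estimates.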
# Rattus norvegicus [2] = species on record: Rattus norvegicus; test: Antioxytoxic activity in vitro in isolated uteri from estrogen pretreated rats suspended in Mg supplemented Dyke-Hastings solution.; type: functional; settings: read-out: pA2 (converted)
# Outline: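 Isolated rat uterus in bath medium with Mg2+; agonist USP Posterior Pituitary Reference Standard. pA2 is the −log of the effective molar antagonist concentration that reduces the response to a dose of agonist to the response to half that dose. It is interpolated semilogarithmically from concentrations above and below it. SEM is given where there are ≥4 independent estimates.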
# Rattus norvegicus [3] = test: Antioxytocic potencies (change in interuterine pressure) in vivo in estrogen pre-treated rats.; type: functional, organism-based; settings: read-out: pA2 (converted)
# Outline: (§3)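 Rats pretreated with estrogen, under urethane anesthesia; antagonist given iv; read-out is change in integrated intrauterine pressure; agonist synthetic oxytocin. Effective dose (nmol/kg) is the dose that cuts the response to 2X units of agonist to the response to 1X unit, interpolated on a semilog scale from doses above and below it. pA2 is derived assuming a 67 mL/kg distribution volume.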
# Rattus norvegicus [4] = species on record: Rattus norvegicus; test: Antioxytoxic activity in vitro in isolated uteri from estrogen pretreated rats suspended in Mg-free Dyke-Hastings solution.; settings: read-out: pA2 (converted)
# Rattus norvegicus [5] = test: as §1; type: functional; outline: as §2
# Rattus norvegicus [6] = test: In vivo inhibition of estrogen induced changes in interuterine pressure in rats.; type: functional; outline: as §3
compound,measurement,setting,value
CC[C@H](C)[C@@H]1NC(=O)[C@H](Cc2ccc(OC)cc2)NC(=O)CC2(CCCCC2)SSC[C@@H](C(=O)N2CCC[C@H]2C(=O)N[C@@H](CCCN)C(=O)N[C@@H](C)C(N)=O)NC(=O)[C@H](CC(N)=O)NC(=O)[C@H]([C@@H](C)O)NC1=O [listing 1 of 2 here],Kb,Rattus norvegicus [1],112 nM
same,Kb,Rattus norvegicus [2],6.31 nM
same,Kb,Rattus norvegicus [3],34.7 nM
same,Kb,Rattus norvegicus [4],24 nM
CC[C@H](C)[C@@H]1NC(=O)[C@H](Cc2ccc(OC)cc2)NC(=O)CC2(CCCCC2)SSC[C@@H](C(=O)N2CCC[C@H]2C(=O)N[C@@H](CCCN)C(=O)N[C@@H](C)C(N)=O)NC(=O)[C@H](CC(N)=O)NC(=O)[C@H]([C@@H](C)O)NC1=O [listing 2 of 2 here],ED,Rattus norvegicus [5],8.1 nM/kg
same,ED,Rattus norvegicus [6],2.4 nM/kg
CC[C@H](C)[C@@H]1NC(=O)[C@H](Cc2ccc(OC)cc2)NC(=O)CC2(CCCCC2)SSC[C@@H](C(=O)N2CCC[C@H]2C(=O)N[C@@H](CCCN)C(=O)N[C@@H](CCCN=C(N)N)C(N)=O)NC(=O)[C@H](CC(N)=O)NC(=O)[C@H]([C@@H](C)O)NC1=O [listing 1 of 2 here],Kb,Rattus norvegicus [1],11 nM
same,Kb,Rattus norvegicus [2],5.5 nM
same,Kb,Rattus norvegicus [3],28.8 nM
same,Kb,Rattus norvegicus [4],20.4 nM
CC[C@H](C)[C@@H]1NC(=O)[C@H](Cc2ccc(OC)cc2)NC(=O)CC2(CCCCC2)SSC[C@@H](C(=O)N2CCC[C@H]2C(=O)N[C@@H](CCCN)C(=O)N[C@@H](CCCN=C(N)N)C(N)=O)NC(=O)[C@H](CC(N)=O)NC(=O)[C@H]([C@@H](C)O)NC1=O [listing 2 of 2 here],ED,Rattus norvegicus [5],0.76 nM/kg
same,ED,Rattus norvegicus [6],2.3 nM/kg
COc1ccc(C[C@@H]2NC(=O)CC3(CCCCC3)SSC[C@@H](C(=O)N3CCC[C@H]3C(=O)N[C@@H](CCCN=C(N)N)C(=O)NCC(N)=O)NC(=O)[C@H](CC(N)=O)NC(=O)[C@H](CCC(N)=O)NC(=O)[C@H](Cc3ccccc3)NC2=O)cc1,ED,Rattus norvegicus [5],0.16 nM/kg
same,ED,Rattus norvegicus [6],17 nM/kg
CC[C@H](C)[C@@H]1NC(=O)[C@H](Cc2ccc(OC)cc2)NC(=O)CC2(CCCCC2)SSC[C@@H](C(=O)N2CCC[C@H]2C(=O)N[C@@H](CCCN)C(=O)NCC(N)=O)NC(=O)[C@H](CC(N)=O)NC(=O)[C@H](CCC(N)=O)NC1=O (Y(Me)IQNCP[Orn]G-NH2; linker N-5 via X1),Kb,Rattus norvegicus [1],11 nM
same,Kb,Rattus norvegicus [2],13.2 nM
same,Kb,Rattus norvegicus [3],42.7 nM
same,Kb,Rattus norvegicus [4],3.02 nM
CC[C@H](C)[C@@H]1NC(=O)[C@H](Cc2ccc(OC)cc2)NC(=O)CC2(CCCCC2)SSC[C@@H](C(=O)N2CCC[C@H]2C(=O)N[C@@H](CCCN)C(=O)N[C@@H](CC(C)C)C(N)=O)NC(=O)[C@H](CC(N)=O)NC(=O)[C@H]([C@@H](C)O)NC1=O (Y(Me)ITNCP[Orn]L-NH2; linker N-5 via X1),Kb,Rattus norvegicus [1],407 nM
same,Kb,Rattus norvegicus [2],3.47 nM
same,Kb,Rattus norvegicus [3],26.9 nM
same,Kb,Rattus norvegicus [4],16.6 nM
CC[C@H](C)[C@@H]1NC(=O)[C@H](Cc2ccc(OC)cc2)NC(=O)CC2(CCCCC2)SSC[C@@H](C(=O)N2CCC[C@H]2C(=O)N[C@@H](CCCN)C(=O)N[C@@H](Cc2ccc(O)cc2)C(N)=O)NC(=O)[C@H](CC(N)=O)NC(=O)[C@H]([C@@H](C)O)NC1=O (Y(Me)ITNCP[Orn]Y-NH2; linker N-5 via X1),Kb,Rattus norvegicus [1],95.5 nM
same,Kb,Rattus norvegicus [2],5.25 nM
same,Kb,Rattus norvegicus [3],14.8 nM
same,Kb,Rattus norvegicus [4],23.4 nM
CC[C@H](C)[C@@H]1NC(=O)C(Cc2ccc(OC)cc2)NC(=O)CC2(CCCCC2)SSC[C@@H](C(=O)N2CCC[C@H]2C(=O)N[C@@H](CCCN=C(N)N)C(=O)NCC(N)=O)NC(=O)[C@H](CC(N)=O)NC(=O)[C@H](CCC(N)=O)NC1=O (stereo in doubt),Kb,Rattus norvegicus [1],8.32 nM
same,Kb,Rattus norvegicus [2],3.24 nM
same,Kb,Rattus norvegicus [3],15.8 nM
same,Kb,Rattus norvegicus [4],1.91 nM
CC[C@H](C)[C@@H]1NC(=O)C(Cc2ccc(OC)cc2)NC(=O)CC(C)(C)SSC[C@@H](C(=O)N2CCC[C@H]2C(=O)N[C@@H](CCCN=C(N)N)C(=O)NCC(N)=O)NC(=O)[C@H](CC(N)=O)NC(=O)[C@H](CCC(N)=O)NC1=O (stereo in doubt),Kb,Rattus norvegicus [1],3.55 nM
same,Kb,Rattus norvegicus [2],1.95 nM
same,Kb,Rattus norvegicus [3],24.5 nM
same,Kb,Rattus norvegicus [4],0.759 nM
CC[C@H](C)[C@@H]1NC(=O)C(Cc2ccc(OC)cc2)NC(=O)CC2(CCCCC2)SSC[C@@H](C(=O)N2CCC[C@H]2C(=O)N[C@@H](CCCCN)C(=O)NCC(N)=O)NC(=O)[C@H](CC(N)=O)NC(=O)[C@H](CCC(N)=O)NC1=O (stereo in doubt),Kb,Rattus norvegicus [1],20.9 nM
same,Kb,Rattus norvegicus [2],15.5 nM
same,Kb,Rattus norvegicus [3],58.9 nM
same,Kb,Rattus norvegicus [4],23.4 nM
